According to ChEMBL document CHEMBL1147962, “Synthesis and antifungal activity of novel s-substituted 6-fluoro-4-alkyl(aryl)thioquinazoline derivatives” (Bioorg Med Chem, 2007):
In brackets after ≈: the same amount, converted by molar mass. Activity calls are given as the source filed them. No cut-off for these calls is given here.

Columns and labels:
Fusarium oxysporum [1] = assay: Increase in membrane permeability of Fusarium oxysporum at 100 ug/mL after 5 mins; format: functional
Outline: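 F. oxysporum cells were treated and sampled from 5 min onward over a longer time course. Cell-membrane relative permeability rate (%) was measured against an untreated control, with Hymexazol as reference.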

Fusarium oxysporum [2] = assay: Decrease in mycelial chitinase activity assessed as D-GlcNAc content in Fusarium oxysporum after 1 hrs; format: functional
Outline: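 F. oxysporum mycelia were treated over a time course up to 24 h and compared with an untreated control, with Hymexazol as reference fungicide. Chitinase activity was read as the D-GlcNAc content (mg/mL) produced by the enzyme in 1 h.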

Fusarium graminearum [3] = assay: Antifungal activity against Gibberella zeae at 500 ug/mL; format: functional
Fusarium oxysporum [4] = assay: Effect on hyphal morphology of Fusarium oxysporum at 100 ug/mL; format: functional, organism-based
Outline: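 Hyphae and cell contents of treated F. oxysporum were examined microscopically against untreated control hyphae.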

Fusarium oxysporum [5] = assay: Effect on mycelial reducing sugar content in Fusarium oxysporum after 12 hrs; format: functional
Outline: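 F. oxysporum mycelia were treated and sampled from 0.5 h to 12 h. Mycelial reducing sugar content (mg/mL) was measured at each time point against an untreated control.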

[6] = test system: Colletotrichum gloeosporioides; assay: Antifungal activity against Colletotrichum gloeosporioides; format: functional, organism-based
Botrytis cinerea = assay: Antifungal activity against Botrytis cinerea; format: functional, organism-based
Fusarium oxysporum [7] = assay: Decrease in mycelial reducing sugar content in Fusarium oxysporum at 6 hrs; format: functional, organism-based
Outline: (§1)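 Reducing sugar content (mg/mL) of F. oxysporum mycelia was followed over time, sampled from 0.5 h to 12 h of treatment, against an untreated control.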

Fusarium graminearum [8] = assay: Antifungal activity against Gibberella zeae; format: functional, organism-based
Fusarium oxysporum [9] = assay: Antifungal activity against Fusarium oxysporum; format: functional, organism-based
Outline: (§2)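 Preliminary fungicidal bioassay on plant-pathogenic fungi (G. zeae, F. oxysporum, C. mandshurica), with the commercial fungicide Hymexazol as reference.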

Thanatephorus cucumeris = assay: Antifungal activity against Thanatephorus cucumeris; format: functional, organism-based
Fusarium oxysporum [10] = assay: Inhibition of sporule germination of Fusarium oxysporum at 60 ug/mL; format: functional
Outline: (§3)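 F. oxysporum spores were exposed to a concentration series. Germination was scored as percentage of spores germinated, and inhibition was calculated relative to an untreated control.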

Rhizoctonia solani = assay: Antifungal activity against Rhizoctonia solani; format: functional, organism-based
Cytospora [11] = assay: Antifungal activity against Cytospora mandshurica; format: functional; outline: as §2
Fusarium oxysporum [12] = assay: Effect on sporule germination of Fusarium oxysporum at 100 ug/mL; format: functional; outline: as §3
Fusarium oxysporum [13] = assay: Increase in mycelial soluble protein content in Fusarium oxysporum relative to control after 0.5 hrs; format: functional
Outline: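 Soluble protein content of treated F. oxysporum mycelia was followed from 0.5 h of exposure and expressed relative to an untreated control. Hymexazol was run alongside as reference.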

Fusarium oxysporum [14] = assay: Decrease in mycelial chitosan content in Fusarium oxysporum after 6 hrs relative to control; format: functional; set-up: scale not given: the % may be the effect or the level left
Outline: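 Chitosan content was measured as D-GlcNAc in F. oxysporum mycelia from treated cultures and read 6 h after inoculation. An untreated culture served as control and Hymexazol as the reference fungicide.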

Fusarium oxysporum [15] = assay: Decrease in mycelial reducing sugar content in Fusarium oxysporum after 0.5 hrs relative to control; format: functional; set-up: scale not given: the % may be the effect or the level left; outline: as §1
Phytophthora infestans = assay: Antifungal activity Phytophthora infestans; format: functional, organism-based
Sclerotinia sclerotiorum = assay: Antifungal activity against Sclerotinia sclerotiorum; format: functional, organism-based
Fusarium oxysporum [16] = assay: Antifungal activity against Fusarium oxysporum at 500 ug/mL; format: functional
Cytospora [17] = assay: Antifungal activity against Cytospora mandshurica at 500 ug/mL; format: functional

| Compound | inhibition at 500 µg/mL (Fusarium graminearum [3]) | EC50 [6] | EC50 (Botrytis cinerea) | EC50 (Fusarium graminearum [8]) | EC50 (Fusarium oxysporum [9]) | EC50 (Thanatephorus cucumeris) | EC50 (Rhizoctonia solani) | EC50 (Cytospora [11]) | EC50 (Phytophthora infestans) | EC50 (Sclerotinia sclerotiorum) | inhibition at 500 µg/mL (Fusarium oxysporum [16]) | inhibition at 500 µg/mL (Cytospora [17]) | further results |
| --- | --- | --- | --- | --- | --- | --- | --- | --- | --- | --- | --- | --- | --- |
| CCSc1ncnc2ccc(F)cc12 | 100% | 64.2 µg/mL (≈ 308 µM) | 8.3 µg/mL (≈ 39.9 µM) | 12.4 µg/mL (≈ 59.5 µM) | 18.2 µg/mL (≈ 87.4 µM) | 30.8 µg/mL (≈ 148 µM) | 24.9 µg/mL (≈ 120 µM) | 19.2 µg/mL (≈ 92.2 µM) | 26.8 µg/mL (≈ 129 µM) | 11.4 µg/mL (≈ 54.7 µM) | 98.5% | 100% | Activity (Fusarium oxysporum [1]): 12%; Activity (Fusarium oxysporum [2]): 0.0364 mg/mL; Activity (Fusarium oxysporum [4]): Active; Activity (Fusarium oxysporum [5]): 0.67 mg/mL; Activity (Fusarium oxysporum [7]): Active; inhibition at 60 µg/mL (Fusarium oxysporum [10]): 32.9%; Activity (Fusarium oxysporum [12]): 6.5%; Activity (Fusarium oxysporum [13]): 33.1%; Activity (Fusarium oxysporum [14]): 6.1%; Activity (Fusarium oxysporum [15]): 19.8% |
| Fc1ccc2ncnc(SCc3ccccc3)c2c1 | 15% |  |  |  |  |  |  |  |  |  | 18.9% | 21.4% |  |
| Cc1cc(O)no1 [HYMEXAZOL] | 100% |  | 4.6 µg/mL (≈ 46.4 µM) |  |  |  |  |  |  | 5.1 µg/mL (≈ 51.5 µM) | 91.3% | 91.2% | Activity (Fusarium oxysporum [1]): 6%; Activity (Fusarium oxysporum [2]): 0.0411 mg/mL; Activity (Fusarium oxysporum [5]): 0.85 mg/mL |
| CCCSc1ncnc2ccc(F)cc12 | 96.4% | 40.1 µg/mL (≈ 180 µM) | 13 µg/mL (≈ 58.5 µM) | 30.1 µg/mL (≈ 135 µM) | 25.1 µg/mL (≈ 113 µM) | 46.2 µg/mL (≈ 208 µM) | 29.2 µg/mL (≈ 131 µM) | 25.8 µg/mL (≈ 116 µM) | 26.9 µg/mL (≈ 121 µM) | 17.1 µg/mL (≈ 76.9 µM) | 89.3% | 94.8% |  |
| CCOC(=O)CSc1ncnc2ccc(F)cc12 | 13.3% |  |  |  |  |  |  |  |  |  | 20.3% | 30.1% |  |
| Fc1ccc2ncnc(SCc3ccc(Cl)nc3)c2c1 | 16.3% |  |  |  |  |  |  |  |  |  | 21.9% | 38.5% |  |
| COc1ccc(C(=O)CSc2ncnc3ccc(F)cc23)c(OC)c1OC | 6.2% |  |  |  |  |  |  |  |  |  | 5.3% | 11.2% |  |
| C=CCSc1ncnc2ccc(F)cc12 | 100% | 21.4 µg/mL (≈ 97.2 µM) | 42.4 µg/mL (≈ 192 µM) | 37 µg/mL (≈ 168 µM) | 32.2 µg/mL (≈ 146 µM) | 40.6 µg/mL (≈ 184 µM) | 46.3 µg/mL (≈ 210 µM) | 23.3 µg/mL (≈ 106 µM) | 51.2 µg/mL (≈ 232 µM) | 35.2 µg/mL (≈ 160 µM) | 92.3% | 96.9% |  |
| Fc1ccc2ncnc(SCc3ccc(Cl)cc3)c2c1 | 7.6% |  |  |  |  |  |  |  |  |  | 5.9% | 11.8% |  |
